According to ChEMBL document CHEMBL1255475, “Mutant prevention concentrations of four carbapenems against gram-negative rods” (2010):
Converted amounts (≈) assume the structure as drawn.

Legend:
Format in all cases: functional
Pseudomonas aeruginosa [1] = assay: Antibacterial activity against Pseudomonas aeruginosa P376 assessed as mutant prevention concentration after overnight incubation
Acinetobacter baumannii [2] = assay: Antibacterial activity against Acinetobacter baumannii A898 assessed as mutant prevention concentration after overnight incubation
Klebsiella pneumoniae [3] = assay: Antibacterial activity against beta-lactamase-positive ESBL-negative Klebsiella pneumoniae E481 assessed as mutant prevention concentration after overnight incubation
Method in brief: (§1)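 Overnight growth on blood trypticase soy agar (35°C, air) was resuspended in 0.9% saline and counted on drug-free Mueller-Hinton agar. […] Colonies were retested by agar dilution to confirm mutants. MPC was the lowest concentration preventing resistant-mutant growth.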

Klebsiella pneumoniae [4] = assay: Antibacterial activity against beta-lactamase-positive ESBL-negative Klebsiella pneumoniae E477 assessed as mutant prevention concentration after overnight incubation; method in brief: as §1
Escherichia coli [5] = assay: Antibacterial activity against beta-lactamase-negative Escherichia coli E348 assessed as mutant prevention concentration after overnight incubation
Pseudomonas aeruginosa [6] = assay: Antibacterial activity against Pseudomonas aeruginosa P338 assessed as mutant prevention concentration after overnight incubation
Klebsiella pneumoniae [7] = assay: Antibacterial activity against beta-lactamase-positive ESBL-negative Klebsiella pneumoniae E480 assessed as mutant prevention concentration after overnight incubation; method in brief: as §1
Pseudomonas aeruginosa [8] = assay: Antibacterial activity against Pseudomonas aeruginosa P335 assessed as mutant prevention concentration after overnight incubation
Pseudomonas aeruginosa [9] = assay: Antibacterial activity against Pseudomonas aeruginosa P356 assessed as mutant prevention concentration after overnight incubation
Acinetobacter baumannii [10] = assay: Antibacterial activity against Acinetobacter baumannii A929 assessed as mutant prevention concentration after overnight incubation
Escherichia coli [11] = assay: Antibacterial activity against beta-lactamase-positive ESBL-positive Escherichia coli E451 assessed as mutant prevention concentration after overnight incubation; method in brief: as §1
Klebsiella pneumoniae [12] = assay: Antibacterial activity against beta-lactamase-negative Klebsiella pneumoniae E419 assessed as mutant prevention concentration after overnight incubation; method in brief: as §1
Klebsiella pneumoniae [13] = assay: Antibacterial activity against beta-lactamase-negative Klebsiella pneumoniae E360 assessed as mutant prevention concentration after overnight incubation
Pseudomonas aeruginosa [14] = assay: Antibacterial activity against Pseudomonas aeruginosa P334 assessed as mutant prevention concentration after overnight incubation
Pseudomonas aeruginosa [15] = assay: Antibacterial activity against Pseudomonas aeruginosa P341 assessed as mutant prevention concentration after overnight incubation
Klebsiella pneumoniae [16] = assay: Antibacterial activity against beta-lactamase-positive ESBL-negative Klebsiella pneumoniae E511 assessed as mutant prevention concentration after overnight incubation; method in brief: as §1
Pseudomonas aeruginosa [17] = assay: Antibacterial activity against Pseudomonas aeruginosa P373 assessed as mutant prevention concentration after overnight incubation
Escherichia coli [18] = assay: Antibacterial activity against beta-lactamase-positive ESBL-positive Escherichia coli E458 assessed as mutant prevention concentration after overnight incubation; method in brief: as §1
Klebsiella pneumoniae [19] = assay: Antibacterial activity against beta-lactamase-negative Klebsiella pneumoniae E358 assessed as mutant prevention concentration after overnight incubation
Escherichia coli [20] = assay: Antibacterial activity against beta-lactamase-positive ESBL-negative Escherichia coli E415 assessed as mutant prevention concentration after overnight incubation; method in brief: as §1
Pseudomonas aeruginosa [21] = assay: Antibacterial activity against Pseudomonas aeruginosa P353 assessed as mutant prevention concentration after overnight incubation
Klebsiella pneumoniae [22] = assay: Antibacterial activity against beta-lactamase-positive ESBL-positive Klebsiella pneumoniae E478 assessed as mutant prevention concentration after overnight incubation; method in brief: as §1
Klebsiella pneumoniae [23] = assay: Antibacterial activity against beta-lactamase-positive ESBL-negative Klebsiella pneumoniae E507 assessed as mutant prevention concentration after overnight incubation; method in brief: as §1
Pseudomonas aeruginosa [24] = assay: Antibacterial activity against Pseudomonas aeruginosa P369 assessed as mutant prevention concentration after overnight incubation
Pseudomonas aeruginosa [25] = assay: Antibacterial activity against Pseudomonas aeruginosa P320 assessed as mutant prevention concentration after overnight incubation
Escherichia coli [26] = assay: Antibacterial activity against beta-lactamase-positive ESBL-positive Escherichia coli E446 assessed as mutant prevention concentration after overnight incubation; method in brief: as §1
Escherichia coli [27] = assay: Antibacterial activity against beta-lactamase-positive ESBL-negative Escherichia coli E437 assessed as mutant prevention concentration after overnight incubation; method in brief: as §1
Klebsiella pneumoniae [28] = assay: Antibacterial activity against beta-lactamase-negative Klebsiella pneumoniae E417 assessed as mutant prevention concentration after overnight incubation
Acinetobacter baumannii [29] = assay: Antibacterial activity against Acinetobacter baumannii A931 assessed as mutant prevention concentration after overnight incubation
Klebsiella pneumoniae [30] = assay: Antibacterial activity against beta-lactamase-positive ESBL-positive Klebsiella pneumoniae E475 assessed as mutant prevention concentration after overnight incubation; method in brief: as §1
Acinetobacter baumannii [31] = assay: Antibacterial activity against Acinetobacter baumannii A849 assessed as mutant prevention concentration after overnight incubation
Acinetobacter baumannii [32] = assay: Antibacterial activity against Acinetobacter baumannii A901 assessed as mutant prevention concentration after overnight incubation
Escherichia coli [33] = assay: Antibacterial activity against beta-lactamase-positive ESBL-positive Escherichia coli E465 incubated up to 7 days by agar dilution method; details: E465, 168 h
Method in brief: (§2)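 MIC by CLSI agar dilution, with quality-control strains in each run. Beta-lactamase status was set by 30 μg cefazolin Kirby-Bauer disk diffusion. ESBL status was set by cefotaxime and ceftazidime disks (30 μg) with and without clavulanic acid (10 μg).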

Klebsiella pneumoniae [34] = assay: Antibacterial activity against beta-lactamase-positive ESBL-negative Klebsiella pneumoniae E477 incubated up to 7 days by agar dilution method; details: E477, 168 h
Escherichia coli [35] = assay: Antibacterial activity against beta-lactamase-positive ESBL-negative Escherichia coli E484 incubated up to 7 days by agar dilution method; details: E484, 168 h
Escherichia coli [36] = assay: Antibacterial activity against beta-lactamase-negative Escherichia coli E345 incubated up to 7 days by agar dilution method; details: E345, 168 h
Klebsiella pneumoniae [37] = assay: Antibacterial activity against beta-lactamase-positive ESBL-negative Klebsiella pneumoniae E474 incubated up to 7 days by agar dilution method; details: E474, 168 h
Klebsiella pneumoniae [38] = assay: Antibacterial activity against beta-lactamase-negative Klebsiella pneumoniae E357 incubated up to 7 days by agar dilution method; details: E357, 168 h
Klebsiella pneumoniae [39] = assay: Antibacterial activity against beta-lactamase-negative Klebsiella pneumoniae E418 incubated up to 7 days by agar dilution method; details: E418, 168 h
Klebsiella pneumoniae [40] = assay: Antibacterial activity against beta-lactamase-positive ESBL-negative Klebsiella pneumoniae E481 incubated up to 7 days by agar dilution method; details: E481, 168 h
Escherichia coli [41] = assay: Antibacterial activity against beta-lactamase-positive ESBL-negative Escherichia coli E437 incubated up to 7 days by agar dilution method; details: E437, 168 h; method in brief: as §2
Escherichia coli [42] = assay: Antibacterial activity against beta-lactamase-negative Escherichia coli E348 incubated up to 7 days by agar dilution method; details: E348, 168 h
Escherichia coli [43] = assay: Antibacterial activity against beta-lactamase-positive ESBL-negative Escherichia coli E415 incubated up to 7 days by agar dilution method; details: E415, 168 h; method in brief: as §2
Escherichia coli [44] = assay: Antibacterial activity against beta-lactamase-positive ESBL-negative Escherichia coli E430 incubated up to 7 days by agar dilution method; details: E430, 168 h; method in brief: as §2
Klebsiella pneumoniae [45] = assay: Antibacterial activity against beta-lactamase-negative Klebsiella pneumoniae E417 incubated up to 7 days by agar dilution method; details: E417, 168 h; method in brief: as §2
Escherichia coli [46] = assay: Antibacterial activity against beta-lactamase-positive ESBL-positive Escherichia coli E458 incubated up to 7 days by agar dilution method; details: E458, 168 h; method in brief: as §2

For `C[C@@H](O)[C@H]1C(=O)N2C(C(=O)O)=C(SCCNC=N)C[C@H]12` [IMIPENEM ANHYDROUS], the MPC (Pseudomonas aeruginosa [1]) was 64 µg/mL, the MPC (Acinetobacter baumannii [2]) was 4 µg/mL and the MPC (Klebsiella pneumoniae [3]) was 16 µg/mL. The MPC (Klebsiella pneumoniae [4]) was 32 µg/mL, the MPC (Escherichia coli [5]) was 0.5 µg/mL and the MPC (Pseudomonas aeruginosa [6]) was 16 µg/mL. It also gave an MPC (Klebsiella pneumoniae [7]) of over 16 µg/mL, an MPC (Pseudomonas aeruginosa [8]) of 32 µg/mL and an MPC (Pseudomonas aeruginosa [9]) of over 32 µg/mL. For the same compound, the MPC (Acinetobacter baumannii [10]) was 1 µg/mL, the MPC (Escherichia coli [11]) was 0.5 µg/mL and the MPC (Klebsiella pneumoniae [12]) was 1 µg/mL. For the same compound, the MPC (Klebsiella pneumoniae [13]) was 1 µg/mL, the MPC (Pseudomonas aeruginosa [14]) was 16 µg/mL and the MPC (Pseudomonas aeruginosa [15]) was 32 µg/mL. For the same compound, the MPC (Klebsiella pneumoniae [16]) was 64 µg/mL, the MPC (Pseudomonas aeruginosa [17]) was 32 µg/mL and the MPC (Escherichia coli [18]) was 0.5 µg/mL. The MPC (Klebsiella pneumoniae [19]) was 0.5 µg/mL, the MPC (Escherichia coli [20]) was 0.5 µg/mL and the MPC (Pseudomonas aeruginosa [21]) was 64 µg/mL. It also gave an MPC (Klebsiella pneumoniae [22]) of 16 µg/mL, an MPC (Klebsiella pneumoniae [23]) of 64 µg/mL and an MPC (Pseudomonas aeruginosa [24]) of 32 µg/mL. The MPC (Pseudomonas aeruginosa [25]) was 32 µg/mL, the MPC (Escherichia coli [26]) was 2 µg/mL and the MPC (Escherichia coli [27]) was 1 µg/mL. For the same compound, the MPC (Klebsiella pneumoniae [28]) was 0.5 µg/mL, the MPC (Acinetobacter baumannii [29]) was 1 µg/mL and the MPC (Klebsiella pneumoniae [30]) was 16 µg/mL. It also gave an MPC (Acinetobacter baumannii [31]) of 64 µg/mL and an MPC (Acinetobacter baumannii [32]) of 8 µg/mL.
`C[C@@H](O)[C@H]1C(=O)N2C(C(=O)O)=C(S[C@@H]3CN[C@H](C(=O)N(C)C)C3)[C@H](C)[C@H]12` [MEROPENEM] showed an MPC (Pseudomonas aeruginosa [1]) of 16 µg/mL, an MPC (Acinetobacter baumannii [2]) of 8 µg/mL and an MIC (Escherichia coli [33]) of 0.06 mg/L (≈ 0.156 µM). The MPC (Klebsiella pneumoniae [3]) was 16 µg/mL, the MIC (Klebsiella pneumoniae [34]) was 2 mg/L (≈ 5.22 µM) and the MPC (Klebsiella pneumoniae [4]) was 8 µg/mL. It also gave an MIC (Escherichia coli [35]) of 1 mg/L (≈ 2.61 µM), an MPC (Escherichia coli [5]) of 0.06 µg/mL and an MPC (Pseudomonas aeruginosa [6]) of over 4 µg/mL. It also gave an MIC (Escherichia coli [36]) of 0.03 mg/L (≈ 0.0782 µM), an MPC (Klebsiella pneumoniae [7]) of 16 µg/mL and an MPC (Pseudomonas aeruginosa [8]) of 32 µg/mL. The MIC (Klebsiella pneumoniae [37]) was 4 mg/L (≈ 10.4 µM), the MIC (Klebsiella pneumoniae [38]) was 0.03 mg/L (≈ 0.0782 µM) and the MIC (Klebsiella pneumoniae [39]) was 0.06 mg/L (≈ 0.156 µM). For the same compound, the MIC (Klebsiella pneumoniae [40]) was 1 mg/L (≈ 2.61 µM), the MPC (Pseudomonas aeruginosa [9]) was over 4 µg/mL and the MPC (Acinetobacter baumannii [10]) was 4 µg/mL. For the same compound, the MIC (Escherichia coli [41]) was 0.06 mg/L (≈ 0.156 µM), the MPC (Escherichia coli [11]) was 0.06 µg/mL and the MIC (Escherichia coli [42]) was 0.03 mg/L (≈ 0.0782 µM). It also gave an MIC (Escherichia coli [43]) of 0.06 mg/L (≈ 0.156 µM), an MPC (Klebsiella pneumoniae [12]) of 0.125 µg/mL and an MPC (Klebsiella pneumoniae [13]) of 0.125 µg/mL. It also gave an MPC (Pseudomonas aeruginosa [14]) of over 4 µg/mL, an MIC (Escherichia coli [44]) of 0.03 mg/L (≈ 0.0782 µM) and an MPC (Pseudomonas aeruginosa [15]) of 8 µg/mL. For the same compound, the MPC (Klebsiella pneumoniae [16]) was 64 µg/mL, the MPC (Pseudomonas aeruginosa [17]) was over 8 µg/mL and the MPC (Escherichia coli [18]) was 0.125 µg/mL. It also gave an MPC (Klebsiella pneumoniae [19]) of 0.06 µg/mL, an MPC (Escherichia coli [20]) of 0.125 µg/mL and an MPC (Pseudomonas aeruginosa [21]) of 8 µg/mL. For the same compound, the MPC (Klebsiella pneumoniae [22]) was 8 µg/mL, the MPC (Klebsiella pneumoniae [23]) was over 64 µg/mL and the MIC (Klebsiella pneumoniae [45]) was 0.06 mg/L (≈ 0.156 µM). The MPC (Pseudomonas aeruginosa [24]) was over 4 µg/mL, the MIC (Escherichia coli [46]) was 0.03 mg/L (≈ 0.0782 µM) and the MPC (Pseudomonas aeruginosa [25]) was over 8 µg/mL. The MPC (Escherichia coli [26]) was 0.125 µg/mL, the MPC (Escherichia coli [27]) was 0.125 µg/mL and the MPC (Klebsiella pneumoniae [28]) was 0.06 µg/mL. For the same compound, the MPC (Acinetobacter baumannii [29]) was 4 µg/mL, the MPC (Klebsiella pneumoniae [30]) was 32 µg/mL and the MPC (Acinetobacter baumannii [31]) was 32 µg/mL. For the same compound, the MPC (Acinetobacter baumannii [32]) was 8 µg/mL.
